An excerpt weighted towards active compounds, which were near 1.8% of everything screened.
STAT1 inh = inhibitors of IFN-gamma induced STAT1 signaling. NIH 3T3 STAT1-luciferase reporter, luminescence. 0.35% of 200,000 active. AID 920. inhibition, % at 5.5 µM;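 active = inhibition above a set limit, the mean inhibition across all tested compounds plus 3 SD, cut at about 34% in these data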;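 also: 0% = IFN-gamma with DMSO and 100% = IFN-gamma with 300 µM nifuroxazide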
STAT3 act = activators of IL-6 induced STAT3 signaling; AID 871; activation (% of control), % at 5.6 µM; 0.91% of 190,000 active; U3A cells, IL-6 STAT3-luciferase reporter, luminescence; 100% = signal with IL-6 EC80 alone;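 active = activation above the screen-wide mean of compound activation plus 3 SD, cut at about 130% in these data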;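 also: 0% = background luminescence of wells with medium and substrate only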
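Test system: Human STAT1-deficient U3A cells with stable STAT3-luciferase reporter | Also added: Interleukin-6, 33 ng/mL | Timing: Compound pre-incubation 1 h before IL-6, then 6 h stimulation at 37 °C | Technique: Luciferase reporter luminescence | Read-out: Percent of IL-6-only median luminescence | Benchmarks: IL-6-only wells as 100% reference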
TRAIL sens C8 = sensitizes caspase-8 expressing cells to TRAIL. 1% of 360,000 active. inhibition (viability loss, TRAIL sensitization), % at 10 µM. NB7+C8 cells + TRAIL, ATPlite viability luminescence;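 active = compounds causing at least 50% loss of cell viability in the single-dose screen, relative to plate controls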
PPC-1+TRAIL kill = PPC-1 cancer cell killing with TRAIL present | PPC-1 cells + TRAIL, ATPLite viability luminescence | cell killing (% activity), % at 4 µM or 5 µM | 0.41% of 220,000 active | AID 1443;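 active = cell killing above 50% in the first pass at 4 µM, then a duplicate retest at 5 µM averaging 50% or more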;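 also: plate controls were cells with TRAIL plus DMSO for no effect and medium-only wells lacking cells for full effect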
STAT3 inh = inhibitors of IL-6 induced STAT3 signaling; inhibition, % at 5.5 µM; 0.89% of 190,000 active; U3A cells, IL-6 STAT3-luciferase reporter, luminescence; host cell line lacks STAT1; AID 862;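 active = inhibition above the mean inhibition across all screened compounds plus 3 SD, cut at about 44% in these data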;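 also: 0% = DMSO only wells and 100% = 100 µM nifuroxazide control wells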
Active calls of the source: *; x = not tested or not shown; ! = not confirmed by another sample.

SMILES | STAT1 inh | STAT3 act | TRAIL sens C8 | PPC-1+TRAIL kill | STAT3 inh
CCc1ccc(-c2cc(C(=O)NCc3ccccn3)c3ccccc3n2)cc1 | -9 | 117 | 60* | 26 | -17
O=C1C(=Cc2cccs2)C(=O)c2ccccc21 | -5 | 102 | 1 | -1 | -3
Cc1onc(-c2cccc(Cl)c2Cl)c1C(=O)O/N=C(\N)c1ccc([N+](=O)[O-])o1 | x | x | 4 | 10 | x
NC(c1csc(NC(=O)Nc2ccc(OC(F)(F)F)cc2)n1)C1CCCCC1 (stereo not given) | x | x | 85* | x | x
Brc1ccccc1-c1nnc(SCc2nc3ccccc3s2)o1 | -40 | 143* | 13 | 18 | -50
FC(F)(F)c1cc(CCN2CCNC[C@@H]2CC2CCCCC2)cc(C(F)(F)F)c1 | x | x | 67* | x | x
COc1ccc(OC)c(CNC(=O)CCn2nc(C)c3c(C)n(-c4ccccc4)nc3c2=O)c1 | x | x | -6 | x | x
COCCn1c(SCC(=O)NCc2ccc(OC)c(OC)c2)nc2ccccc21 | x | x | -9 | x | x
COc1ccccc1C(=O)NC(=Nc1nc2ccccc2o1)NC(=O)c1ccccc1OC | -1 | 136* | 71*! | 3 | -41
Cc1ccc(C2=NS(=O)(=O)N(C)C(C(=O)NCc3cccs3)=C2)cc1 | x | x | 56* | x | x
CC(=O)Oc1ccc2c(=O)c(-c3nc4ccccc4s3)coc2c1 | -9 | 72 | 69* | 37 | 39
Cc1ccc(CSC2=Nc3ccccc3C3=NC(=O)CN23)cc1 | -16 | 90 | 12 | 25 | 16
O=C(OCCC12CC3CC(CC(C3)C1)C2)c1ccc(NCc2cc(O)ccc2O)cc1 | x | x | 92* | x | x
Clc1ccc(-c2nnc(-c3ccccc3)o2)cn1 | x | x | -10 | x | x
CC(C)(C)NC(=O)C(c1ccc(F)cc1)N(CC1CCCO1)C(=O)CCC(=O)Nc1ccccn1 (stereo not given) | x | x | 11 | x | x
Cc1nc(=S)c2c([nH]1)-c1ccccc1CC21CCCCC1 | x | x | 80* | 4 | x
O=[N+]([O-])c1ccc(N2CCN(Cc3ccccc3)CC2)c2c1no[n+]2[O-] | x | x | 94* | x | x
O=C(O)CCCn1cc(NC(=O)COc2ccccc2F)cn1 | x | x | 2 | x | x
O=C(NCc1ccncc1)[C@@H]1CCCN1C(=O)[C@@H]1CCCN1 | x | x | -11 | x | x
CC(=O)Nc1nc2ccccc2n1Cc1ccccc1Cl | x | x | 18 | -3 | x
C=C(C)CSc1nnc2n(C)c(=O)c3c4c(sc3n12)CCC4 | 2 | 99 | 55* | 0 | 7
CCC(C(=O)O)N1C(=O)C2CCCCC2C1=O (stereo not given) | x | x | -2 | 9 | x
Cc1ccc(CSc2nc3ccncc3n2CC(=O)Nc2cc(C)cc(C)c2)cc1 | 2 | 104 | 51* | 19 | -4
COc1cc(/C=N/NS(=O)(=O)c2ccc(C)cc2)ccc1OCc1ccc(C(=O)O)cc1 | 85* | 56 | 15 | 19 | 54*
O=C(OCC12CC3CC(CC(C3)C1)C2)c1ccc(NCc2cc(O)ccc2O)cc1 | x | x | 92* | x | x
SMILES | STAT1 inh | STAT3 act | TRAIL sens C8 | PPC-1+TRAIL kill | STAT3 inh
CCOc1ncccc1C(=O)OCc1ccc(C(=O)OC)cc1 | -33 | 137* | 3 | 12 | -35
Cc1c(Cl)cccc1NC(=O)Nc1c(C)n(C)n(-c2ccccc2)c1=O | x | x | 5 | x | x
COc1ccc(C(=O)c2c[nH]c3ccccc23)cc1 | -43 | 109 | 48* | 37 | -12
CCOc1ccc(CN(C)C(=O)c2ccc3c(c2)NC(=O)C(C)S3)cc1OC (stereo not given) | x | x | 1 | x | x
COc1ccc(Cn2c(=O)c3[nH]cnc3n(-c3ccc(C)cc3)c2=O)cc1 | x | x | 5 | -16 | x
CCCCCC(=O)Nc1nc(C)c(-c2csc(Nc3cc(Cl)ccc3C)n2)s1 | 12 | 111 | 1 | 2 | -5
CSc1ncccc1C(=O)OCC(=O)c1cc(C)n(CC2CCCO2)c1C (stereo not given) | x | x | 48* | 32 | x
Cc1cc(Br)c(NC(=O)COC(=O)c2ccc[n+]([O-])c2)c(Br)c1 | x | x | -4 | x | x
C(=N\Nc1nc2ccccc2s1)/c1cccs1 | -51 | 119 | 21 | 32 | -19
O=C1c2cc(F)ccc2-n2c1nc1ccccc1c2=O | x | x | 55* | x | x
N#CC(C#N)=Cc1ccc(NC(=O)c2ccc(Br)cc2)cc1 | x | x | 13 | 21 | x
Nc1nonc1N/N=C\c1ccccc1 | x | x | 0 | 0 | x

Screening results deposited in PubChem BioAssay by several laboratories.
